Measured values published in ChEMBL document CHEMBL3352209, “Chroman-4-one- and chromone-based sirtuin 2 inhibitors with antiproliferative properties in cancer cells” (J Med Chem, 2014).
One block for each compound: values may come before it. The source made the active and inactive calls. No cut-off for these calls is given here.

What was measured:
[1] = target: T1, NAD-dependent protein deacetylase sirtuin-2 (Homo sapiens) (UniProt Q8IXJ6); experiment: Inhibition of recombinant GST-tagged sirtuin-2 (unknown origin) using KI179 as substrate at 200 uM after 1 hr by fluorescence assay
T1 sequence (whole entry): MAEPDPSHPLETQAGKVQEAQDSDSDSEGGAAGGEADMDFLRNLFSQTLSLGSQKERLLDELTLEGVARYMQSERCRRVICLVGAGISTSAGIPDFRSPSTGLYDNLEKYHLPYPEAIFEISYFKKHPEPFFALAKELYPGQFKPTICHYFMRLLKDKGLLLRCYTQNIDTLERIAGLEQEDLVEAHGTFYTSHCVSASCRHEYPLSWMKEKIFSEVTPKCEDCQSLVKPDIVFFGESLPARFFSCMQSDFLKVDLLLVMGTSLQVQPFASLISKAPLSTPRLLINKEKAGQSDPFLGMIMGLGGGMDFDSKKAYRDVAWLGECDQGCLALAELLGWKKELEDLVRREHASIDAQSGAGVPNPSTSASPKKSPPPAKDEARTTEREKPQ
In short: (§1)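 Recombinant GST-SIRT2 with Fluor de Lys KI179 acetyl-peptide at 0.7 Km (Km 198 μM) and NAD+ at 0.9 Km in HDAC buffer with 1 mg/mL BSA. Compound in DMSO (5% v/v) preincubated 5 min at room temperature, enzyme added, 1 h at 37 °C; developer plus 2 mM nicotinamide 45 min at 37 °C; fluorescence ex 370/em 460 nm. Single-point inhibition at 200 μM, n = 3; IC50 with 95% CI where inhibition >80%.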

[2] = system: A549; experiment: Induction of apoptosis in human A549 cells at 50 uM after 18 hrs by propidium iodide staining-based flow cytometry; format: functional, cell-based
[3] = target: T1, NAD-dependent protein deacetylase sirtuin-2 (Homo sapiens); conditions: MCF7, 25 to 100 uM
[4] = target: T2, NAD-dependent protein deacetylase sirtuin-2 (Homo sapiens, UniProt Q8IXJ6); experiment: Inhibition of recombinant GST-tagged sirtuin-2 (unknown origin) using KI179 as substrate after 1 hr by fluorescence assay; in short: as §1
T2 sequence (Q8IXJ6 whole entry): T1 sequence (whole entry)

[5] = target: T1, NAD-dependent protein deacetylase sirtuin-2 (Homo sapiens); experiment: Inhibition of SIRT2 in human MCF7 cells assessed as alpha-tubulin acetylation after 6 to 18 hrs by Western blotting analysis; format: cell-based
In short: (§2)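 MCF-7 cells seeded 10⁵/well, dosed 24 h later with compound plus 40 nM Trichostatin A, or 0.5% DMSO, for 6 or 18 h. Lysates separated by SDS-PAGE and blotted with acetylated α-tubulin and total α-tubulin mouse monoclonals, HRP anti-mouse and ECL detection; mean ± SEM of three independent experiments.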

[6] = system: MCF7; experiment: Induction of apoptosis in human MCF7 cells at 50 uM after 18 hrs by propidium iodide staining-based flow cytometry; format: functional, cell-based
[7] = system: MCF7; experiment: Antiproliferative activity against human MCF7 cells at 10 uM after 72 hrs by sulforhodamine B assay
[8] = system: MCF7; experiment: Cytotoxicity against human MCF7 cells at 100 uM after 18 hrs; format: cell-based; conditions: mcf7, 18 h
[9] = system: A549; experiment: Antiproliferative activity against human A549 cells at >=50 uM after 48 hrs by sulforhodamine B assay; format: functional, cell-based
[10] = system: MCF7; experiment: Antiproliferative activity against human MCF7 cells at 1 to 100 uM after 72 hrs by sulforhodamine B assay; format: functional, cell-based
In short: (§3)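 A549 and MCF-7 cells (DMEM, 10% FCS, penicillin/streptomycin, 37 °C, 5% CO2) seeded 3000 cells/well 24 h before dosing; 0–100 μM compound or 0.5% DMSO vehicle for 48 h (A549) or 72 h (MCF-7). Growth read by sulforhodamine B staining; mean ± SEM of two to three independent experiments; ANOVA with Tukey test.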

[11] = system: A549; experiment: Antiproliferative activity against human A549 cells at 10 uM after 48 hrs by sulforhodamine B assay; format: functional, cell-based
[12] = system: A549; experiment: Antiproliferative activity against human A549 cells at 1 to 100 uM after 48 hrs by sulforhodamine B assay; format: functional, cell-based; in short: as §3
[13] = system: MCF7; experiment: Cell cycle arrest in human MCF7 cells assessed as accumulation at G1/G0 phase at 50 uM after 18 hrs by propidium iodide staining-based flow cytometry; format: functional
In short: (§4)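 A549 or MCF-7 cells seeded 0.6 × 10⁶/well 6 h before exposure to compound or 0.5% DMSO vehicle for 18 h. DNA content measured by propidium iodide staining and flow cytometry, giving percent of cells in G1/G0, S and G2/M; mean ± SEM of two to four independent experiments; one-way ANOVA with Tukey test.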

[14] = system: A549; experiment: Cell cycle arrest in human A549 cells assessed as accumulation at G1/G0 phase at 50 uM after 18 hrs by propidium iodide staining-based flow cytometry; format: functional; in short: as §4
[15] = system: MCF7; experiment: Antiproliferative activity against human MCF7 cells at >=50 uM after 48 hrs by sulforhodamine B assay; format: functional, cell-based
[16] = system: MCF7; experiment: Cell cycle arrest in human MCF7 cells assessed as accumulation at G1/G0 phase at 100 uM after 18 hrs by propidium iodide staining-based flow cytometry; format: functional; in short: as §4
[17] = system: MCF7; experiment: Induction of apoptosis in human MCF7 cells at 100 uM after 18 hrs by propidium iodide staining-based flow cytometry; format: functional, cell-based
[18] = target: T1, NAD-dependent protein deacetylase sirtuin-2 (Homo sapiens); experiment: Inhibition of SIRT2 in human MCF7 cells assessed as alpha-tubulin acetylation at 50 to 100 uM after 18 hrs by Western blotting analysis; format: cell-based; in short: as §2
[19] = system: A549; experiment: Cell cycle arrest in human A549 cells assessed as reduction in G2 phase at 100 uM after 18 hrs by propidium iodide staining-based flow cytometry; format: functional; in short: as §4
[20] = system: A549; experiment: Cell cycle arrest in human A549 cells assessed as accumulation at G1/G0 phase at 100 uM after 18 hrs by propidium iodide staining-based flow cytometry; format: functional; in short: as §4
[21] = system: A549; experiment: Induction of apoptosis in human A549 cells at 100 uM after 18 hrs by propidium iodide staining-based flow cytometry; format: functional, cell-based
[22] = target: T1, NAD-dependent protein deacetylase sirtuin-2 (Homo sapiens); experiment: Inhibition of sirtuin-2 (unknown origin) by SIRTainty assay in presence of NAD+; conditions: concentration not given here
In short: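 SIRT2 run in the SIRTainty kit, which uses nicotinamidase to detect nicotinamide released from NAD+, with and without NAD+. Fluorescence ex 405/em 460 nm, given as percent inhibition of the NAD+-dependent signal.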

inhibition [1]: 56%
SMILES: O=C1CC(CCc2ccc3ncccc3c2)Oc2c(Br)cc(Cl)cc21 (stereo unspecified)

inhibition [1]: 18%
SMILES: O=C1CC(CCCO)Oc2c(Br)cc(Cl)cc21 (stereo unspecified)

inhibition [3]: Active
IC50 [4]: 3.7 µM
inhibition [5]: Dose-dependent effect
inhibition [1]: 86%
SMILES: O=C1CC(CCc2cccnc2)Oc2c(Br)cc(Cl)cc21 (stereo unspecified)
Activity [2]: inactive
Activity [6]: inactive
growth inhibition (GI) [7]: Active
Activity [8]: Toxic
growth inhibition (GI) [9]: Active
growth inhibition (GI) [10]: Active
growth inhibition (GI) [11]: Active
growth inhibition (GI) [12]: Active
Activity [13]: Active
Activity [14]: Active
growth inhibition (GI) [15]: Active

inhibition [1]: 6.8%
SMILES: O=C(O)CCC1CC(=O)c2cc(Cl)cc(Br)c2O1 (stereo unspecified)

inhibition [1]: 76%
SMILES: N/C=C1\C(=O)c2cc(Cl)cc(Br)c2OC1CCc1ccccc1 (stereo unspecified)

inhibition [1]: 23%
SMILES: CC(C)NC(=O)CCCC1CC(=O)c2cc(Cl)cc(Br)c2O1 (stereo unspecified)

inhibition [1]: 49%
SMILES: Cc1noc(CCCC2CC(=O)c3cc(Cl)cc(Br)c3O2)n1 (stereo unspecified)

inhibition [1]: 0.2%
SMILES: CNC(=O)CCC1CC(=O)c2cc(Cl)cc(Br)c2O1 (stereo unspecified)

inhibition [1]: 33%
SMILES: COCCOCC1CC(=O)c2cc(Cl)cc(Br)c2O1 (stereo unspecified)

inhibition [1]: 69%
SMILES: CCCCCC1CC(=O)c2cc(Br)ccc2O1 (stereo unspecified)

inhibition [1]: 7.6%
SMILES: O=C(O)CCCC1CC(=O)c2cc(Cl)cc(Br)c2O1 (stereo unspecified)

IC50 [4]: 28.7 µM
inhibition [1]: 81%
SMILES: CC(=O)Nc1c(CCc2ccccc2)oc2c(Br)cc(Cl)cc2c1=O

inhibition [1]: 59%
SMILES: O=C1CC(CCc2ccc3[nH]c(=O)ccc3c2)Oc2c(Br)cc(Cl)cc21 (stereo unspecified)

inhibition [1]: 73%
SMILES: O=C1CC(CCc2ccncc2)Oc2c(Br)cc(Cl)cc21 (stereo unspecified)

IC50 [4]: 12.2 µM
inhibition [5]: Dose-dependent effect
inhibition [1]: 77%
inhibition [18]: Active
SMILES: Cc1noc(CCC2CC(=O)c3cc(Cl)cc(Br)c3O2)n1 (stereo unspecified)
Activity [16]: Active
growth inhibition (GI) [10]: Active
growth inhibition (GI) [12]: Active
Activity [17]: inactive
Activity [19]: Active
Activity [20]: Active
Activity [21]: inactive

inhibition [1]: 74%
SMILES: O=C1CC(CCc2ccccn2)Oc2c(Br)cc(Cl)cc21 (stereo unspecified)

inhibition [1]: 52%
SMILES: O=C1CC(CCCCO)Oc2c(Br)cc(Cl)cc21 (stereo unspecified)

IC50 [4]: 9.6 µM
inhibition [1]: 80%
SMILES: COC(=O)CCC1CC(=O)c2cc(Cl)cc(Br)c2O1 (stereo unspecified)

IC50 [4]: 1.8 µM
inhibition [1]: 96%
SMILES: CCCCCC1CC(=O)c2cc(Br)cc(Cl)c2O1 (stereo unspecified)

IC50 [4]: 2 µM
inhibition [1]: 90%
SMILES: COC(=O)CCCC1CC(=O)c2cc(Cl)cc(Br)c2O1 (stereo unspecified)

inhibition [1]: 50%
SMILES: N#Cc1c(CCc2ccccc2)oc2c(Br)cc(Cl)cc2c1=O

inhibition [1]: 53%
SMILES: CN(C)C(=O)CCCC1CC(=O)c2cc(Cl)cc(Br)c2O1 (stereo unspecified)

inhibition [1]: 39%
SMILES: CNC(=O)CCCC1CC(=O)c2cc(Cl)cc(Br)c2O1 (stereo unspecified)

inhibition [1]: 67%
SMILES: O=C1CC(CCCCCO)Oc2c(Br)cc(Cl)cc21 (stereo unspecified)

inhibition [1]: 79%
SMILES: Nc1c(CCc2ccccc2)oc2c(Br)cc(Cl)cc2c1=O

inhibition [22]: 17%
SMILES: O=C1CC(CCCN2CCOCC2)Oc2c(Br)cc(Cl)cc21 (stereo unspecified)

inhibition [22]: 40%
SMILES: O=C1CC(CCCN2CCCCC2)Oc2c(Br)cc(Cl)cc21 (stereo unspecified)

inhibition [1]: 39%
SMILES: O=C(CCCC1CC(=O)c2cc(Cl)cc(Br)c2O1)NCc1ccccc1 (stereo unspecified)
